Screening results (PubChem)
In the library only some 4.6% were active in any assay of this set; here they are far more common.
GPR7 antagonist: GPR7 receptor antagonists, primary screen, cell-based, fluorescence, single concentration; Neuropeptides B/W receptor type 1 (Homo sapiens), P48145; GPR7-expressing cells, fluorescence antagonist assay; inhibition, % at 4.4 µM; hit rate 1.1% among 290,000; AID 1861, 2009; in the data active = inhibition above about 16%, passing the limit was not always enough;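 also: cells stimulated with the agonist NPW; 0% = agonist with vehicle and 100% = vehicle without agonist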
Target sequence (P48145 whole entry, looked up): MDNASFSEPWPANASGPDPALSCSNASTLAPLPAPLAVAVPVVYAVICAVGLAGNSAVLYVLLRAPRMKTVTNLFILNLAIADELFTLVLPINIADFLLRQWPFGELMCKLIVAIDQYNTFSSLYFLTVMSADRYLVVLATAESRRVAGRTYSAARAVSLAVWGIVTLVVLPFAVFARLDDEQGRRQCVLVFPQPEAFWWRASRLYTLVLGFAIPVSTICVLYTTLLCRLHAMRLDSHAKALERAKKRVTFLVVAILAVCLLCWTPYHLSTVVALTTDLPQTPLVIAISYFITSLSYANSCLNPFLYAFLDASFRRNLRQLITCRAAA
CHO parental Ca: ATP-evoked calcium signal inhibitors, parental CHO, primary screen, counter-screen for OX1R antagonist project, cell-based, fluorescence, Fluo-8 calcium dye; parental CHO-K1, ATP-induced calcium, Fluo-8 fluorescence; AID 463079, 2010; hit rate 0.63% among 330,000; inhibition, % at 5.6 µM;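 active = inhibition above that plate's mean sample inhibition plus 3 SD, cut at about 26% in these data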;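 also: 0% = ATP-challenged DMSO wells and 100% = DMSO wells without ATP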
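material = parental CHO cells | also added = ATP as calcium-mobilizing challenge | dosing = single point at 5.6 µM | detection = intracellular calcium via Fluo-8 no-wash fluorescent dye | read-out = % inhibition | benchmarks = low control ATP plus DMSO, high control DMSO only | repeats = one well per compound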
OX1R antag-1: OX1R (HCRTR1) antagonists, primary screen, fluorescence, CHO/OX1R cells, Fluo-8 calcium, orexin A. Fluo-8 calcium fluorescence. hit rate 0.43% among 330,000. Orexin/Hypocretin receptor type 1 (Homo sapiens), O43613. inhibition, % at 5 µM;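 active = inhibition above its plate's threshold, mean inhibition of all tested compounds on the plate plus 3 SD, cut at about 37% in these data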;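 also: 0% = orexin A challenge wells and 100% = SB-334867-A antagonist wells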
OX1R antag-2: antagonists of human orexin 1 receptor (OX1R). Orexin/Hypocretin receptor type 1 (Homo sapiens), O43613. OX1R-expressing cells, FRET antagonist read-out. inhibition, % at 6.6 µM. hit rate 1.8% among 330,000. AID 485270, 2010; in the data active = inhibition mostly above about 38%, no sharp cut-off; inactive = mostly below about 40%;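 also: 0% = agonist challenge alone and 100% = reference antagonist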
TAAR1 antagonist: human TAAR1 antagonists, primary screen, Fluo-8 calcium fluorescence, CHO RD-HGA16 cells; inhibition, % at 3 µM; AID 624466, 2012; Trace amine-associated receptor 1 (Homo sapiens), Q96RJ0; antagonist; hit rate 1.5% among 360,000;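 active = inhibition above a per-plate cutoff, the mean inhibition of test compounds on that plate plus 3 SD, cut at about 49% in these data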;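 also: 0% = DMSO plus EC80 beta-PEA response and 100% = DMSO alone without agonist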
Target sequence (Q96RJ0 whole entry, looked up): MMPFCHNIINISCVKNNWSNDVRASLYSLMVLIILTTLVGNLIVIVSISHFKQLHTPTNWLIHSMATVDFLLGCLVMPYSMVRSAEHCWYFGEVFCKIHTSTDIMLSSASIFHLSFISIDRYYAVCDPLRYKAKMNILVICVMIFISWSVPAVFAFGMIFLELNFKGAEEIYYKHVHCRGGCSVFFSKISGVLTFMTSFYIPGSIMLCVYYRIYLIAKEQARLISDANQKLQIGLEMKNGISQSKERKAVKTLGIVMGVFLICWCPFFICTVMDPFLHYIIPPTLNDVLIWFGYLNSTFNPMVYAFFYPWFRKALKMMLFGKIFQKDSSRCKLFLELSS
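System: CHO RD-HGA16 cells bearing hTAAR1. Reagent: EC80 β-phenethylamine stimulus. Schedule: seeding 17-24 h prior, 75-min 37 °C, 30-min RT dye loading. Signal: Fluo-8 intracellular calcium dye fluorescence, real-time kinetic reads. Read-out: % inhibition from peak post-agonist over basal fluorescence ratio. Benchmarks: vehicle wells and EC80 agonist wells. Replicates: n of 1.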
TAAR1 ag: human TAAR1 agonists, primary screen, Fluo-8 calcium fluorescence, CHO RD-HGA16 cells | Trace amine-associated receptor 1 (Homo sapiens), Q96RJ0 | vehicle wells 0%, saturating PEA agonist 100% | activation, % at 3 µM | hit rate 0.99% among 360,000 | AID 624467, 2012;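 active = activation above the mean activation of all test compounds in the run plus 3 SD, cut at about 38% in these data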
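Assay system: CHO-derived RD-HGA16 cells with stable Gα16 and human TAAR1; timing: 17-24 h seeding, 75 min 37 °C dye, 30 min RT; read-out: % activation from peak over basal fluorescence ratio, DMSO-to-PEA scaled; measured by: kinetic Fluo-8 calcium fluorescence; benchmarks: low control DMSO, high control PEA (EC100); doses: 3 µM single concentration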
Active calls of the source: *.

`CC1Cc2cc(-c3csc(NC(=O)Cc4cccs4)n3)ccc2N1S(C)(=O)=O` (stereo not given) gave GPR7 antagonist -3, CHO parental Ca 14, OX1R antag-1 30, OX1R antag-2 17, TAAR1 antagonist 61* and TAAR1 ag 17.
Nc1[nH]c(C(=O)c2ccc(Br)cc2)c(-c2ccc(Br)cc2)c1C(=O)NCc1cccc2ccccc12 was read as TAAR1 antagonist -21 and TAAR1 ag 2.
For CCCN(C(=O)CCc1cn(CCC)c2ccccc12)c1ccc(Oc2cccnc2)cc1 the results were TAAR1 antagonist 43 and TAAR1 ag 0.
`Cc1ccc(-n2cc(CN3CCC(CO)(Cc4cccc(C(F)(F)F)c4)CC3)cn2)cc1` gave GPR7 antagonist 10, CHO parental Ca 10, OX1R antag-1 -17, OX1R antag-2 12, TAAR1 antagonist 4 and TAAR1 ag 44*.
For CCCCCCC12C(=Cc3cc4c(cc31)OCCO4)c1cc(OC)c(OC)cc1C(CC(=O)NCc1ccccc1)N2C(=O)OC (stereo not given) the results were TAAR1 antagonist -21 and TAAR1 ag 0.
O=C(Nc1ccc(Cl)cc1)c1nc[nH]c1C(=O)NCCCCNC(=O)c1[nH]cnc1C(=O)Nc1ccc(Cl)cc1 was read as CHO parental Ca 13, OX1R antag-1 -10, OX1R antag-2 6, TAAR1 antagonist 52* and TAAR1 ag 13.
`COc1ccc(CCn2c(=N)c(S(=O)(=O)c3ccccc3)cc3c(=O)n4ccccc4nc32)cc1` gave GPR7 antagonist 2, CHO parental Ca -6, OX1R antag-1 -14, OX1R antag-2 8, TAAR1 antagonist -10 and TAAR1 ag 2.
`CC1CCCC(NC(=O)COC(=O)c2ccc([N+](=O)[O-])s2)C1C` (stereo not given) gave CHO parental Ca 2, OX1R antag-1 12, OX1R antag-2 44*, TAAR1 antagonist -7 and TAAR1 ag 4.
For COc1cc(OC)cc(C(=O)Nc2ccc3nc4n(c(=O)c3c2)CCCCC4)c1 the results were GPR7 antagonist -3, CHO parental Ca -9, OX1R antag-1 -29, OX1R antag-2 29, TAAR1 antagonist -4 and TAAR1 ag -1.
For Cc1ccccc1-n1ncc2c1CC(C)(C)CC2NC(=O)c1snnc1C (stereo not given) the results were GPR7 antagonist -4, CHO parental Ca -12, OX1R antag-1 -20, OX1R antag-2 26, TAAR1 antagonist -14 and TAAR1 ag 0.
`COCCNC(=O)c1cc(-c2ccccc2)n(CC2CC(c3ccc(OC)cc3)=NO2)n1` (stereo not given) gave CHO parental Ca -7, OX1R antag-1 -17, OX1R antag-2 8, TAAR1 antagonist 53* and TAAR1 ag 20.
`CCc1cccc(NC(=O)CCc2nc(-c3cccs3)no2)c1` gave GPR7 antagonist -1, CHO parental Ca 6, OX1R antag-1 -14, OX1R antag-2 23, TAAR1 antagonist -2 and TAAR1 ag 3.
`CC(=O)C1CCC2C3CCC4CC(=O)CCC4(C)C3C(O)CC12C` (stereo not given) gave TAAR1 antagonist -2 and TAAR1 ag 4.
`O=C(NNc1ccccc1[N+](=O)[O-])Nc1ccc(F)cc1` gave GPR7 antagonist -2, CHO parental Ca -15, OX1R antag-1 -4, OX1R antag-2 19, TAAR1 antagonist 15 and TAAR1 ag 42*.
For CCCCCCCCNS(=O)(=O)CCNCc1ccccc1OC the results were TAAR1 antagonist 7 and TAAR1 ag 16.
For Cc1ccc(Nc2nc(N)nc(CN3CCCCCC3)n2)c(C)c1 the results were GPR7 antagonist 20*, CHO parental Ca -16, OX1R antag-1 -20, OX1R antag-2 4, TAAR1 antagonist 2 and TAAR1 ag 6.
O=C(OCC(=O)N1CCCCCC1)c1ccc([N+](=O)[O-])cc1Cl was read as GPR7 antagonist -1, CHO parental Ca 2, OX1R antag-1 -26, OX1R antag-2 46*, TAAR1 antagonist 3 and TAAR1 ag 7.
Screening Cc1nc(NC(=O)c2ccccc2)sc1-c1csc(NCc2ccccc2)n1 returned GPR7 antagonist 1, CHO parental Ca -14, OX1R antag-1 -17, OX1R antag-2 21, TAAR1 antagonist 8 and TAAR1 ag 0.
Screening Nc1[nH]c(C(=O)c2ccccc2)c(-c2ccc3ccccc3c2)c1C(=O)NCc1cccc2ccccc12 returned TAAR1 antagonist -16 and TAAR1 ag 1.
Screening O=C(NCC1CCCN1S(=O)(=O)c1cccs1)C(=O)Nc1ccccc1Cl (stereo not given) returned CHO parental Ca 2, OX1R antag-1 0, OX1R antag-2 45*, TAAR1 antagonist -14 and TAAR1 ag 5.
COc1ccc(O)c(/C=N/n2c(-c3ccco3)csc2=Nc2cccnc2)c1 was read as GPR7 antagonist -8, CHO parental Ca -22, OX1R antag-1 -13, OX1R antag-2 16, TAAR1 antagonist 49* and TAAR1 ag 4.
For COC(=O)[C@]12CCCCC=C1N(CCc1ccc(OC)c(OC)c1)C(=O)[C@H](CC(=O)N1CCCCC1)C2 the results were TAAR1 antagonist 52* and TAAR1 ag 12.
Oc1c(Br)cc(Br)cc1CNc1cccc2cccnc12 was read as GPR7 antagonist -6, CHO parental Ca -9, OX1R antag-1 5, OX1R antag-2 29*, TAAR1 antagonist -5 and TAAR1 ag 4.
O=C(N/N=C/c1ccncc1)c1ccc(COc2cccc3cccnc23)cc1 was read as GPR7 antagonist 1, CHO parental Ca -13, OX1R antag-1 -13, OX1R antag-2 24, TAAR1 antagonist 40 and TAAR1 ag 7.
O=C(COc1ccc2ccccc2c1)Nc1ccc(Cc2ccncc2)cc1 was read as GPR7 antagonist -3, CHO parental Ca 24, OX1R antag-1 59*, OX1R antag-2 35, TAAR1 antagonist 26 and TAAR1 ag 3.
Screening COc1cccc(NC(=O)CN2CCN(c3ccc(F)cc3)CC2)c1 returned GPR7 antagonist -5, CHO parental Ca -23, OX1R antag-1 -18, OX1R antag-2 24, TAAR1 antagonist -19 and TAAR1 ag 6.
For Cc1ccnc(NC(=O)c2ccc([N+](=O)[O-])s2)c1 the results were GPR7 antagonist 7, CHO parental Ca 3, OX1R antag-1 -9, OX1R antag-2 70*, TAAR1 antagonist -16 and TAAR1 ag 4.
`Cc1ccc(NC(=O)[C@@H]2O[C@H](CO)[C@@H](O)[C@H]2O)cc1C(F)(F)F` gave TAAR1 antagonist 1 and TAAR1 ag 5.
